Each structure is given as a SMILES string. Calls of active or inactive are those of the source. No cut-off for these calls is given here.

The nature of data set [1]: Half life in OFA rat at 3 mg/kg, po measured upto 24 hrs by HPLC/UV analysis. Conditions: in vivo. It is filed as ADME, organism-based. In a few lines:
(§1)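 Female OFA rats, femoral artery/vein catheterized and recovered 96 h. Oral gavage of a micronized suspension in 0.5 % carboxymethyl cellulose at 25 or 3 mg/kg. Bioavailability taken against femoral-vein iv dosing. Plasma sampled 5 min–24 h (9 time points).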

Data set [2] is described as follows: Dose normalized Cmax in OFA rat at 3 mg/kg, po measured upto 24 hrs by HPLC/UV analysis. It is filed as ADME, organism-based. The note with it: in vivo. In a few lines: as §1
Data set [3] in a line: Volume of distribution at steady state in OFA rat at 1 mg/kg, iv measured upto 24 hrs by HPLC/UV analysis. It is filed as ADME, organism-based. The note with it: in vivo, read-out: Vdss. In a few lines:
(§2)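 Female OFA rats with femoral artery and vein catheters, 96 h recovery. IV into femoral vein: 2.5 mg/kg in ethanol/dimethylisosorbide/PEG400/D5W (10/15/35/40) or 1 mg/kg in NMP/PEG200 (30:70). Plasma sampled at 5, 15, 30 min, 1, 2, 4, 6, 8, 24 h; drug measured by HPLC (UV or MS-MS stated); parameters dose normalized, n=2-4.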

Data set [4] in a line: Half-life in OFA rat at 1 mg/kg, iv measured upto 24 hrs by HPLC/UV analysis. It counts as ADME, organism-based. The note with it: in vivo. In a few lines:
(§3)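 Catheters were placed in the femoral artery and vein of female OFA rats, followed by 96 h recovery. IV doses went into the femoral vein: 2.5 mg/kg in ethanol/dimethylisosorbide/PEG400/5 % glucose (10/15/35/40), or 1 mg/kg in NMP/PEG200 (30:70). Plasma samples at 5, 15, 30 min and 1, 2, 4, 6, 8, 24 h. Parameters reported over 24 h. n=2–4.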

Data set [5] in a line: Oral bioavailability in OFA rat at 3 mg/kg measured upto 24 hrs by HPLC/UV analysis. It counts as ADME, organism-based. The note with it: in vivo. The procedure, abridged: as §1
The nature of data set [6]: Dose normalized AUC(0 to infinity) in OFA rat at 3 mg/kg, po measured upto 24 hrs by HPLC/UV analysis. It is filed as ADME, organism-based. The note with it: in vivo. In a few lines:
as §1

Data set [7] deals with B16-BL6. As to the kind of experiment: Antitumor activity against mouse B16-BL6 cells implanted in C57BL/6jNpa mouse assessed as primary tumor growth inhibition by measuring T/C ratio at 3 mg/kg, po qd administered once every 2 days started on day 7 post implantation measured after 21 days. The note with it: time 7-21 day. It counts as functional. The procedure, abridged:
(§4)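 Female C57BL/6JNpa mice, 50000 B16/BL6 cells intradermally in both ear pinnae; primary tumor area (mm²) imaged days 7, 14, 21; randomized day 7 into groups of 5-6, oral dosing in PEG200 or PEG300 vehicle daily (or every 2 days) for 14 days; day 21 cervical lymph nodes weighed, metastasis lysates assayed for TIE-2 by ELISA; T/C ratios.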

Data set [8] can be described thus: Antitumor activity against rat BN472 cell implanted in Brown-Norway rat assessed as T/C ratio at 3 mg/kg, po qd measured upto 14 days. It counts as functional. Conditions: time <= 14 day. The procedure, abridged: (§5)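 Female Brown-Norway rats (160-180 g) given 3 mm³ BN472 tumor fragments in mammary fat pads; at about 200 mm², randomized into groups of 7-8 and dosed orally with compound or PEG300 vehicle over 14 days; tumor growth followed, T/C computed; significance by 2-way RM-ANOVA.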

Data set [9] has as its system B16-BL6. Nature of the data set: Antitumor activity against mouse B16-BL6 cells implanted in C57BL/6jNpa mouse assessed as primary tumor growth inhibition by measuring T/C ratio at 1 mg/kg, po qd administered every 2 days started on day 7 post implantation measured after 21 days. The note with it: time 7-21 day. It is filed as functional. In a few lines:
as §4

In data set [10] the test system is BN472 cell. Nature of the data set: Antitumor activity against rat BN472 cell implanted in Brown-Norway rat assessed as reduction in perfused blood vessels at 3 mg/kg, po qd measured upto 14 days by Hoechst staining based microscopic analysis. It is filed as functional, organism-based. The note with it: time <= 14.0 day. In a few lines: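 BN472-bearing Brown-Norway rats dosed orally; Hoechst dye i.v. shortly before sacrifice to mark perfused vessels; tumors cryosectioned at 10 micron, blocked in 10 % goat serum/0.1 % Triton X-100, stained with rabbit anti-Ki67 (1:200) or anti-caspase 3 (1:10) and fluorescent secondary antibodies; fluorescence microscopy.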

Data set [11] concerns B16-BL6. As to the kind of experiment: Antitumor activity against mouse B16-BL6 cells implanted in C57BL/6jNpa mouse assessed as metastatic tumor growth inhibition at 3 mg/kg, po qd administered once every 2 days started on day 7 post implantation measured after 21 days relative to control. It is filed as functional, organism-based. Conditions: time 7-21 day. The procedure, abridged: as §4

For data set [12], the system named is B16-BL6. As to the kind of experiment: Antitumor activity against mouse B16-BL6 cells implanted in C57BL/6jNpa mouse assessed as primary tumor growth inhibition at 3 mg/kg, po qd administered every 2 days started on day 7 post implantation measured after 21 days. It counts as functional, organism-based. The note with it: time 7-21 day. The procedure, abridged:
as §4

The species named for data set [13] is Mus musculus. As to the kind of experiment: Antiangiogenic activity in C57BL/6jNpa mouse harbouring mouse B16-BL6 cells assessed as reduction in tumor plasma volume measured after 3 days by DCE-MRI assay relative to control. Conditions: time 3 day. Details: scale not given: the % may be the effect or the level left. It is filed as functional. In a few lines: (§6)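 C57BL/6JNpa mice bearing B16/BL6 cervical lymph-node metastases, at least 8 per group, anaesthetized and given contrast agent; DCE-MRI Ktrans and iAUEC (permeability) and Vp (plasma volume) measured before and again after daily treatment; change per mouse recorded, mean ± SEM, one-way ANOVA with Holm-Sidak comparisons versus vehicle.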

The species named for data set [14] is Mus musculus. As to the kind of experiment: Antiangiogenic activity in C57BL/6jNpa mouse harbouring mouse B16-BL6 cells assessed as reduction in K-trans level by measuring T/C ratio measured after 3 days by DCE-MRI assay. It is filed as functional. The note with it: time 3 day. In a few lines:
as §6

Data set [15] in a line: Antitumor activity against rat BN472 cell implanted in Brown-Norway rat assessed as T/C ratio at 1 mg/kg, po administered once every 2 days measured upto 14 days. The note with it: time <= 14 day. It counts as functional. In a few lines:
as §5

The species named for data set [16] is Mus musculus. As to the kind of experiment: Antiangiogenic activity in C57BL/6jNpa mouse harbouring mouse B16-BL6 cells assessed as reduction in tumor plasma volume by measuring T/C ratio measured after 3 days by DCE-MRI assay. It counts as functional. Conditions: time 3 day. The procedure, abridged: as §6
For data set [17], the species on record is Mus musculus. Nature of the data set: Antiangiogenic activity in C57BL/6jNpa mouse harbouring mouse B16-BL6 cells assessed as reduction in iAUEC level measured after 3 days by DCE-MRI assay relative to control. It counts as functional. The arrangement: scale not given: the % may be the effect or the level left. Conditions: time 3 day. The procedure, abridged: as §6

Data set [18] can be described thus: Volume of distribution at steady state in OFA rat at 2.5 mg/kg, iv measured upto 24 hrs by HPLC/UV analysis. It is filed as ADME, organism-based. Conditions: in vivo, read-out: Vdss. In a few lines:
as §2

Data set [19] can be described thus: Half-life in OFA rat at 2.5 mg/kg, iv measured upto 24 hrs by HPLC/UV analysis. It is filed as ADME, organism-based. Conditions: in vivo. The procedure, abridged:
as §3

The nature of data set [20]: Tmax in OFA rat at 25 mg/kg, po measured upto 24 hrs by HPLC/UV analysis. It is filed as ADME, organism-based. The note with it: in vivo. The procedure, abridged:
as §1

A short description of data set [21]: Clearance in OFA rat at 2.5 mg/kg, iv measured upto 24 hrs by HPLC/UV analysis. It counts as ADME, organism-based. Conditions: in vivo. In a few lines: as §3
For data set [22], the target named is Tyrosine-protein kinase ABL1 (Homo sapiens) (UniProt P00519). Nature of the data set: Inhibition of human recombinant GST-fused ABL expressed in baculovirus expression system using poly-Glu-Tyr (4:1) as substrate measured after 10 mins in presence of gamma-[33P]-ATP by scintillation counting analysis. The procedure, abridged: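 GST-fused kinase domains were expressed in baculovirus and purified on glutathione-Sepharose. 10 min at ambient temperature, stopped with EDTA. Filter binding and scintillation counting. IC50 by linear regression of percent inhibition.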

Data set [23] is described as follows: Dose normalized AUC(0 to infinity) in OFA rat at 25 mg/kg, po measured upto 24 hrs by HPLC/UV analysis. It is filed as ADME, organism-based. Conditions: in vivo. In a few lines: as §1

Tyrosine-protein kinase ABL1 (Homo sapiens), sequence (P00519 whole entry, the tested form may be a part): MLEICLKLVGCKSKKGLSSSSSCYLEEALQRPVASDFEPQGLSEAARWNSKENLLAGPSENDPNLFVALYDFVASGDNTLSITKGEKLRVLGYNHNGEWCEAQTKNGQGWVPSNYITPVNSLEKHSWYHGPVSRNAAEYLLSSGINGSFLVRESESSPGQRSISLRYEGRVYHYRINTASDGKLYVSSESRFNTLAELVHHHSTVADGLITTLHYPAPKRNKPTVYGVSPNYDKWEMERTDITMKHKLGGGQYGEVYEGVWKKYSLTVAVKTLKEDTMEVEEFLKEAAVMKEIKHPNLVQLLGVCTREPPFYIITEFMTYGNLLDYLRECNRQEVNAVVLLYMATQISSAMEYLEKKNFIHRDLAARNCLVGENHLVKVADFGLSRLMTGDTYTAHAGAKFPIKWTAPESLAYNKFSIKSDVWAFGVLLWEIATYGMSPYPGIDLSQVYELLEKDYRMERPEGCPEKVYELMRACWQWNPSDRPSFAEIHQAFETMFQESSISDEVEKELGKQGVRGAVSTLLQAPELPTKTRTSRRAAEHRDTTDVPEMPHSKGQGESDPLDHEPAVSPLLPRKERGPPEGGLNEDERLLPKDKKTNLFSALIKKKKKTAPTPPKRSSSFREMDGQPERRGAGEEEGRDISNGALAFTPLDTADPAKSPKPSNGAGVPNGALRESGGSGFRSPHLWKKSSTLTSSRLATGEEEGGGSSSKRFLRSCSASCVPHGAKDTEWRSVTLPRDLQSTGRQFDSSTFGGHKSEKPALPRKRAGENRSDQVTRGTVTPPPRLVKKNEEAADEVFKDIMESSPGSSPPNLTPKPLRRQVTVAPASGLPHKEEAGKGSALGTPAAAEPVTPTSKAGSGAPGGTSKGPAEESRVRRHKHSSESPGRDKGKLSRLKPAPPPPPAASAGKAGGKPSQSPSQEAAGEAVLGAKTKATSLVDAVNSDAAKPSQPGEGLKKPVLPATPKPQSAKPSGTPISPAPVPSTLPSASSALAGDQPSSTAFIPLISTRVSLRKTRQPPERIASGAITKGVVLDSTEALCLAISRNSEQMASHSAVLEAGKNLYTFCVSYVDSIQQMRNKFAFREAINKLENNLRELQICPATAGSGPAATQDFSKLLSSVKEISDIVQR

The half-life is the time in which the quantity being followed falls by half. In general, bioavailability refers to the share of a dose that reaches the circulation, judged against a reference dose that is usually intravenous. On to `O=C(Nc1cccc(C(F)(F)F)c1)c1cccc2cc(Oc3cc(CO)ncn3)ccc12` [BFH-772], for which the half-life in data set [1] is 4.1 h; in data set [4], 2.5 h. For the same compound, the Cmax/dose in [2] is 1570 nM. Moreover, the Vd in [3] came out at 0.63 L/kg. For the same compound, the bioavailability in [5] amounted to 46%. Moreover, the AUC/dose in data set [6] was determined as 13.2 µmol·h/L.

As for `Nc1nccc(Oc2ccc3c(C(=O)Nc4ccc(F)c(C(F)(F)F)c4)cccc3c2)n1`, the T/C amounted to 0.39 in data set [7]; 0.056 in data set [8]; 0.6 in data set [9]; 0.39 in data set [14]; 0.176 in [15]; 0.36 in data set [16]. In addition, the outcome in [10], in [11] and in [12] was Active. In addition, the Activity in data set [13] and in data set [17] was 65% throughout.

As a reminder, the Tmax is the time from dosing to the highest level. A word on the clearance: it is a measure of how efficiently the substance is removed, as volume per time. `Nc1nccc(Oc2ccc3c(C(=O)Nc4cccc(C(F)(F)F)c4)cccc3c2)n1`: the Vd in [18] came out at 1.3 L/kg. Further, the half-life in [19] was 2 h. Further, the Tmax in [20] was 2 h. Besides, in data set [21], the clearance is 11 mL/min/kg. Further, the inhibition result in [22] was “Active”. In addition, the AUC/dose in [23] came to 1.22 µmol·h/L.

These data come from ChEMBL document CHEMBL5252510, “A Novel Potent Oral Series of VEGFR2 Inhibitors Abrogate Tumor Growth by Inhibiting Angiogenesis” (J Med Chem, 2016).
